Test results: ChEMBL document CHEMBL1147088, “Small molecule obatoclax (GX15-070) antagonizes MCL-1 and overcomes MCL-1-mediated resistance to apoptosis” (Proc Natl Acad Sci U S A, 2007)
Activity calls are given as the source filed them. The rule behind the calls is not given here.

Legend:
Saccharomyces cerevisiae [1] = experiment: Growth inhibition of Saccharomyces cerevisiae W301; format: functional, organism-based
How it was run: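 W301 yeast transformed with BCL-family/BAX/BAK or control vectors, then grown in synthetic complete medium with 2% raffinose and 2% galactose. Seeded at 0.01 OD units and shaken 48 h at 30°C. Compound or vehicle was added to growth medium with final DMSO 0.67%. Cell density was the read-out, and IC50 values were recorded.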

[2] = target: Apoptosis regulator Bcl-2 (Homo sapiens, UniProt P10415); experiment: Binding affinity to BCL2
Sequence of Apoptosis regulator Bcl-2 (P10415 whole entry): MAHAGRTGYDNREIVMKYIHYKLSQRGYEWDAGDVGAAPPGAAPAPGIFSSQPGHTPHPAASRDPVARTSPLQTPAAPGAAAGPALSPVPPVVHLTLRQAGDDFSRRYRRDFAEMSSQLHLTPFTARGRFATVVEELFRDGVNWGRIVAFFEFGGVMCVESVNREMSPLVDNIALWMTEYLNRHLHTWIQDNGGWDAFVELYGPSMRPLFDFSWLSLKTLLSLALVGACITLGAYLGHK

KB [3] = experiment: Depletion of cytochrome c in mitochondria of human KB cells at 2.0 uM; format: functional, cell-based
How it was run: (§1)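 Mitochondria isolated from KB cells were incubated 30 min at 37°C with DMSO or compound, then reisolated. Mitochondrial pellet and post-mitochondrial supernatant were analysed by SDS/PAGE and cytochrome c immunoblot, with actin and a control protein as loading controls.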

Epithelial cell = experiment: […] in Bax and Bak double knock out E1A/p53DN-transformed mouse kidney epithelial cells assessed as caspase-3 activation at 2.0 uM; format: functional, cell-based
Eu-Myc [4] = experiment: Induction of apoptosis in mouse Eu-Myc cells overexpressing MCL1 assessed as inhibition of colony formation at 1 uM; format: functional, cell-based
Eu-Myc [5] = experiment: Induction of apoptosis in mouse Eu-Myc cells overexpressing BCL2 assessed as inhibition of colony formation at 1 uM; format: functional, cell-based
Eu-Myc [6] = experiment: Induction of apoptosis in mouse Eu-Myc cells overexpressing A1 assessed as inhibition of colony formation at 1 uM; format: functional, cell-based
Eu-Myc [7] = experiment: Induction of apoptosis in mouse Eu-Myc cells overexpressing MCL1 assessed as inhibition of cell survivability at 1 uM; format: functional, cell-based
Eu-Myc [8] = experiment: Induction of apoptosis in mouse Eu-Myc cells overexpressing BCL2 assessed as inhibition of cell survivability at 1 uM; format: functional, cell-based
Eu-Myc [9] = experiment: Induction of apoptosis in mouse Eu-Myc cells overexpressing A1 assessed as inhibition of cell survivability at 1 uM; format: functional, cell-based
Mus musculus [10] = experiment: Toxicity in CB17 SCID mouse bearing human C33A cells xenografts assessed as survivability at 2 mg/kg, ip administered once in 3 days for 5 times after 14 days; format: organism-based, C-33-A; parameters: dose 2 mg/kg, route intraperitoneal; settings: in vivo, 336 h
How it was run: (§2)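 Tumor-bearing mice as in the xenograft study (BALB/c with 4T1; CB17 SCID with C33A, PC3, SW480), 8 per cohort, dosed i.p. once every 3 days ×5. Body weight measured three times weekly; animal deaths and weight change recorded 14 days after first injection.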

Mus musculus [11] = experiment: Toxicity in CB17 SCID mouse bearing human PC3 cells xenografts assessed as survivability at 2 mg/kg, ip administered once in 3 days for 5 times after 14 days; format: organism-based, PC-3; parameters: dose 2 mg/kg, route intraperitoneal; settings: in vivo, 336 h; how it was run: as §2
Mus musculus [12] = experiment: Toxicity in CB17 SCID mouse bearing human SW480 cells xenografts assessed as survivability at 2 mg/kg, ip administered once in 3 days for 5 times after 14 days; format: organism-based; parameters: dose 2 mg/kg, route intraperitoneal; settings: in vivo, 336 h; how it was run: as §2
Mus musculus [13] = experiment: Toxicity in BALB/c mouse bearing mouse 4T1 cells xenografts assessed as survivability at 2 mg/kg, ip administered once in 3 days for 5 times after 14 days; format: organism-based; parameters: dose 2 mg/kg, route intraperitoneal; settings: in vivo, 336 h; how it was run: as §2
Mus musculus [14] = experiment: Toxicity in CB17 SCID mouse bearing human C33A cells xenografts assessed as weight change at 2 mg/kg, ip administered once in 3 days for 5 times after 14 days; format: organism-based, C-33-A; parameters: dose 2 mg/kg, route intraperitoneal; settings: in vivo, 336 h; how it was run: as §2
Mus musculus [15] = experiment: Toxicity in CB17 SCID mouse bearing human PC3 cells xenografts assessed as weight change at 2 mg/kg, ip administered once in 3 days for 5 times after 14 days; format: organism-based, PC-3; parameters: dose 2 mg/kg, route intraperitoneal; settings: in vivo, 336 h; how it was run: as §2
Mus musculus [16] = experiment: Toxicity in CB17 SCID mouse bearing human SW480 cells xenografts assessed as weight change at 2 mg/kg, ip administered once in 3 days for 5 times after 14 days; format: organism-based; parameters: dose 2 mg/kg, route intraperitoneal; settings: in vivo, 336 h; how it was run: as §2
E1A/p53DN [17] = experiment: Increase in inhibition of MCL1 +/+ in mouse Bim transformed E1A/p53DN cells; format: functional, cell-based
[18] = target: Induced myeloid leukemia cell differentiation protein Mcl-1 (Homo sapiens, UniProt Q07820); experiment: Inhibition of BH3 peptide binding to human recombinant MCL1 by fluorescence polarization assay
Sequence of Induced myeloid leukemia cell differentiation protein Mcl-1 (Q07820 whole entry): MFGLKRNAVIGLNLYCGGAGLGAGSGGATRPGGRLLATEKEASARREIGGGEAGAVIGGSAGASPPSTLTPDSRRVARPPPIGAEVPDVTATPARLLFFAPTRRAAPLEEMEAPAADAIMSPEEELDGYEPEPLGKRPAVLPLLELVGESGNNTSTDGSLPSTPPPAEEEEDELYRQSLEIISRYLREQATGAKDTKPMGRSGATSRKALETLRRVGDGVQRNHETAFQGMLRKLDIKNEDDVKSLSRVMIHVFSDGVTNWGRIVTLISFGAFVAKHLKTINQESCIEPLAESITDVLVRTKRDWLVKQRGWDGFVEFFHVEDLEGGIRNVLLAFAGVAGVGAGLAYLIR

Bcl-2-like protein 2 = target: T1, Bcl-2-like protein 2 (Homo sapiens, UniProt Q92843); experiment: Inhibition of BH3 peptide binding to human recombinant BCL-w by fluorescence polarization assay
T1 sequence (Q92843 whole entry): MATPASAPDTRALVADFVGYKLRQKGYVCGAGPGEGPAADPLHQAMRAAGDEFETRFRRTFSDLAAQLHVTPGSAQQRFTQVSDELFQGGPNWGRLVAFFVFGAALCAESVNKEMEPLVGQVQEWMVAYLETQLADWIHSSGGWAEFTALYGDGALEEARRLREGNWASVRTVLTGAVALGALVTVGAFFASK

Bcl-2-related protein A1 = target: T2, Bcl-2-related protein A1 (Homo sapiens, UniProt Q16548); experiment: Inhibition of BH3 peptide binding to human recombinant A1 by fluorescence polarization assay
T2 sequence (Q16548 whole entry): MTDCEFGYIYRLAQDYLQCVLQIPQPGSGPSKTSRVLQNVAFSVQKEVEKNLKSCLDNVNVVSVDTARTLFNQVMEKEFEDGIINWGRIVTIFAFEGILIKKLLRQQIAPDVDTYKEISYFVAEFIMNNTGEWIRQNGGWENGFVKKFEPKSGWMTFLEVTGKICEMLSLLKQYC

Bcl-2-like protein 10 = target: T3, Bcl-2-like protein 10 (Homo sapiens, UniProt Q9HD36); experiment: Inhibition of BH3 peptide binding to human recombinant BCL-b by fluorescence polarization assay
T3 sequence (Q9HD36 whole entry): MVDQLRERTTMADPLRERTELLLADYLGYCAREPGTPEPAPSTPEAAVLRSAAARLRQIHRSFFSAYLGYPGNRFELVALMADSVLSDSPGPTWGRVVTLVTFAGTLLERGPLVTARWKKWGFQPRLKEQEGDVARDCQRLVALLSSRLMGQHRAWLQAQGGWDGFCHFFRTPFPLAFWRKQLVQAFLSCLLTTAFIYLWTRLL

SK-MEL-5 [19] = experiment: Inhibition of MCL1-BAK interaction in mitochondria of human SKMel5 cells at 10 nM; format: functional, cell-based
KB [20] = experiment: Release of cytochrome c in mitochondria of human KB cells at 2 uM; format: functional, cell-based; how it was run: as §1
SK-MEL-5 [21] = experiment: Reduction in MCL1-BAK interaction in mitochondria of human SKMel5 cells at 1 uM after 5 hrs by immunoprecipitation; format: functional, cell-based
SK-MEL-5 [22] = experiment: Disruption of BCL2-BIM interaction in mitochondria of human SKMel5 cells 5 hrs by immunoprecipitation; format: functional, cell-based
Saccharomyces cerevisiae [23] = experiment: Antagonism of BAX/BAK dependent BCL pathway-mediated inhibition of Saccharomyces cerevisiae W301; format: functional, organism-based
How it was run: (§3)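 W301 yeast transformed with the indicated vectors; cultures in synthetic complete medium with 2% raffinose and 2% galactose, seeded at 0.01 OD units, compound or vehicle added (0.67% DMSO final). Cell density read after 48 h shaking at 30°C.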

Saccharomyces cerevisiae [24] = experiment: Antagonism of BCL pathway-mediated inhibition of Saccharomyces cerevisiae W301 in absence of BAX/BAK; format: functional, organism-based; how it was run: as §3
Mus musculus [25] = experiment: Toxicity in BALB/c mouse bearing mouse 4T1 cells xenografts assessed as weight change at 2 mg/kg, ip administered once in 3 days for 5 times after 14 days; format: organism-based; parameters: dose 2 mg/kg, route intraperitoneal; settings: in vivo, 336 h; how it was run: as §2
C-33-A = experiment: Antitumor activity in CB17 SCID mouse bearing human C33A cells xenografts at 2 mg/kg, ip administered once in 3 days for 5 times after 14 days; format: functional; settings: route intraperitoneal
How it was run: (§4)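 Female mice, 6–8 weeks (BALB/c for 4T1; CB17 SCID for C33A, PC3, SW480), given s.c. flank cells in PBS. Dosing i.p. once every 3 days ×5, starting day 7 (SW480), 14 (C33A) or 8 (PC3, 4T1). Tumor size measured thrice weekly, volume = length × width²/2, 8 animals/cohort; T/C (mean tumor size change treated ÷ control) at 14 days after first dose.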

PC-3 = experiment: Antitumor activity in CB17 SCID mouse bearing human PC3 cells xenografts at 2 mg/kg, ip administered once in 3 days for 5 times after 14 days; format: functional; settings: route intraperitoneal; how it was run: as §4
SW480 = experiment: Antitumor activity in CB17 SCID mouse bearing human SW480 cells xenografts at 2 mg/kg, ip administered once in 3 days for 5 times after 14 days; format: functional; settings: route intraperitoneal; how it was run: as §4
4T1 = experiment: Antitumor activity in BALB/c mouse bearing mouse 4T1 cells xenografts at 2 mg/kg, ip administered once in 3 days for 5 times after 14 days; format: functional; settings: route intraperitoneal; how it was run: as §4
E1A/p53DN [26] = experiment: Increase in inhibition of MCL1 -/- in mouse Bim transformed E1A/p53DN cells; format: functional, cell-based
KB [27] = experiment: Reversal of MCL1 mediated resistance to ABT-737 in BCL2 overexpressing human KB cells assessed as cell death; format: functional, cell-based
B16-F1 = experiment: Reversal of MCL1 mediated resistance to bortezomib in mouse B16-F1 cells assessed as cell death; format: functional, cell-based
[28] = Cytotoxicity against mouse B16-F1 cells transfected with MCL1 siRNA assessed as assessed as annexin 5 uptake at 100 nM after 24 hrs by flow cytometry; format: functional
[29] = Cytotoxicity against mouse B16-F1 cells transfected with luciferase siRNA assessed as assessed as annexin 5 uptake at 100 nM after 24 hrs by flow cytometry; format: functional

## CC[C@@]1(O)C(=O)OCc2c1cc1n(c2=O)Cc2cc3ccccc3nc2-1 [CAMPTOTHECIN]
Saccharomyces cerevisiae [1]
  IC50: > 200000 nM

## Oc1cc(O)c2c(c1)O[C@H](c1ccc(O)c(O)c1)[C@H](O)C2 [CATECHIN]
[2]
  Ki: > 100000 nM

## O=C(O[C@H]1Cc2c(O)cc(O)cc2OC1c1cc(O)c(=O)c2c(O)c(O)cc([C@H]3Oc4cc(O)cc(O)c4C[C@H]3O)c2c1)c1cc(O)c(O)c(O)c1 (stereo partly specified)
[2]
  Ki: 1230 nM

## Oc1cc(O)c2c(c1)O[C@H](c1cc(O)c(O)c(O)c1)[C@H](O)C2 [EPIGALLOCATECHIN]
[2]
  Ki: > 100000 nM

## CC[C@H](C)[C@H](NC(=O)[C@H](CC(N)=O)NC(=O)[C@H](CCCNC(=N)N)NC(=O)[C@@H](NC(=O)[C@@H](NC(=O)[C@H](CC(=O)O)NC(=O)[C@@H](N)CCC(=O)O)[C@@H](C)CC)[C@@H](C)CC)C(=O)N[C@@H](C)C(=O)N[C@@H](CCCNC(=N)N)C(=O)N[C@@H](Cc1cnc[nH]1)C(=O)N[C@@H](CC(C)C)C(=O)N[C@@H](C)C(=O)N[C@@H](CCC(N)=O)C(=O)N[C@H](C(=O)NCC(=O)N[C@@H](CC(=O)O)C(=O)N[C@@H](CO)C(=O)N[C@@H](CCSC)C(=O)N[C@@H](CC(=O)O)C(=O)N[C@@H](CCCNC(=N)N)C(=O)O)C(C)C
KB [3]
  Activity: Active

## COC1=CC(c2cc3ccccc3[nH]2)=N/C1=C\c1[nH]c(C)cc1C [OBATOCLAX]
Epithelial cell
  Activity: Active
Eu-Myc [4]
  Activity: Active
Eu-Myc [5]
  Activity: Active
Eu-Myc [6]
  Activity: Active
Eu-Myc [7]
  Activity: Active
Eu-Myc [8]
  Activity: Active
Eu-Myc [9]
  Activity: Active
Mus musculus [10]
  Activity: Non-toxic
Mus musculus [11]
  Activity: Non-toxic
Mus musculus [12]
  Activity: Non-toxic
Mus musculus [13]
  Activity: Non-toxic
Mus musculus [14]
  Activity: 7%
Mus musculus [15]
  Activity: 10%
Mus musculus [16]
  Activity: 3%
E1A/p53DN [17]
  Activity: Active
[18]
  Ki: 1000 nM
Bcl-2-like protein 2
  Ki: 1000 nM
Bcl-2-related protein A1
  Ki: 1000 nM
Bcl-2-like protein 10
  Ki: 1000 nM
SK-MEL-5 [19]
  Activity: Active
KB [20]
  Activity: inactive
SK-MEL-5 [21]
  Activity: Active
SK-MEL-5 [22]
  Activity: Active
Saccharomyces cerevisiae [23]
  Activity: Active
Saccharomyces cerevisiae [24]
  Activity: inactive
Mus musculus [25]
  Activity: 1%
C-33-A
  Activity: 11%
PC-3
  Activity: 28%
SW480
  Activity: 35%
4T1
  Activity: 42%
E1A/p53DN [26]
  Activity: Active
KB [27]
  Activity: Active
B16-F1
  Activity: Active

## CC(C)C[C@H](NC(=O)[C@H](Cc1ccccc1)NC(=O)c1cnccn1)B(O)O [BORTEZOMIB]
[28]
  Activity: 42%
[29]
  Activity: 14%

## O=c1c(O)cc([C@H]2Oc3cc(O)cc(O)c3C[C@H]2O)cc2c([C@H]3Oc4cc(O)cc(O)c4C[C@H]3O)cc(O)c(O)c12 [THEAFLAVIN]
[2]
  Ki: 692 nM
